14 molecules from ChEMBL document CHEMBL1127507, “Search for the pharmacophore of bispyridinium-type allosteric modulators of muscarinic receptors” (J Med Chem, 1994) can be followed below.

SMILES strings stand for the structures. Values joined by “and” are separate entries in the source; they are usually repeats but may differ in a detail not shown here. Equal entries are not always repeated.

Data set [1] concerns the target T1, Muscarinic acetylcholine receptor M2 (Sus scrofa) (UniProt P06199).
T1 sequence (whole entry): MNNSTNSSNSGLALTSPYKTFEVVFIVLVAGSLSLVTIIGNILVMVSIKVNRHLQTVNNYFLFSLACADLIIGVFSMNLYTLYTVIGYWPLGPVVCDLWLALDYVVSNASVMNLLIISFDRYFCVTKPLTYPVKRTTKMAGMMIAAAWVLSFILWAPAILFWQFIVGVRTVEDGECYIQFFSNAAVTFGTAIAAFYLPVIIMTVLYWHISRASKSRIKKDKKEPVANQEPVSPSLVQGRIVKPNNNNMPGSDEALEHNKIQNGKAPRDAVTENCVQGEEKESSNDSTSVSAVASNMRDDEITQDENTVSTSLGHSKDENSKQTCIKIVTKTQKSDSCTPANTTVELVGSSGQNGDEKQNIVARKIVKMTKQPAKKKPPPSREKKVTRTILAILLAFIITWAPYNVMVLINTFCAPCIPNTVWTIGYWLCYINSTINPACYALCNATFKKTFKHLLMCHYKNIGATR
As to the kind of experiment: Hill coefficient, slope factors of reduction in dissociation rate of [3H]NMS from M2 receptor of pig heart. The gist of the method: (§1)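 Porcine ventricular membranes (sucrose homogenate, 80000g pellet in 50 mM Tris-HCl pH 7.4) preincubated 30 min with 0.2 nM [3H]NMS in 3 mM MgHPO4/50 mM Tris-HCl, pH 7.3, 37 °C; dissociation started with 1 μM atropine plus compound. Residual binding at 4 min (two-point) gave k-1; sigmoid fit yielded EC50 and slope; filtration, scintillation; n=3-5.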

In data set [2] the target is T2, Muscarinic acetylcholine receptor M2 (Sus scrofa, UniProt P06199).
T2 sequence (P06199 whole entry): T1 sequence (whole entry)
Description: Reduction of dissociation rate of [3H]N-methylscopolamine ([3H]NMS) from muscarinic acetylcholine receptor M2 of pig heart. In short, it runs like this: as §1

Data set [3] in a line: Partition coefficient (logP). In kind it is physicochemical. Conditions: octanol/water. The gist of the method: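 Compound at 5×10^-5 M in octanol-saturated Na2HPO4 buffer pH 7.4, absorbance at 290 nm; 0.7 mL shaken 2 h with equal volume buffer-saturated octanol, centrifuged, aqueous absorbance remeasured; partition coefficient and log P from absorbance difference.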

In the case of `CO/N=C/c1cc[n+](CCC[n+]2ccc(/C=N/OCc3c(Cl)cccc3Cl)cc2)cc1`, the nH in data set [1] came to 1.2. Besides, the EC50 in data set [2] is 4.5 µM. Moreover, the logP in data set [3] is -2.
Molecule `Clc1cccc(Cl)c1CO/N=C/c1cc[n+](CCCc2ccccc2)cc1` displayed a nH in data set [1] of 1.2. The same molecule yielded an EC50 in data set [2] of 9.4 µM. In data set [3], this molecule registered a logP of 0.5.
With `O/N=C/c1cc[n+](CCC[n+]2ccc(/C=N/O)cc2)cc1` [TRIMEDOXIME], the EC50 in data set [2] was > 1000 µM.
In data set [1], `CCC[n+]1ccc(/C=N/OCc2c(Cl)cccc2Cl)cc1` had a nH of 1.2. This molecule had an EC50 in data set [2] of 26 µM. In data set [3], this molecule returned a logP of 0.6.
For `CO/N=C/c1cc[n+](CCC[n+]2ccc(/C=N/OC)cc2)cc1`, in data set [2], the EC50 was > 1000 µM.
`Clc1cccc(Cl)c1CO/N=C/c1cc[n+](CCC[n+]2ccccc2)cc1` returned a nH in data set [1] of 1.2. Further, the EC50 in data set [2] was determined as 21 µM.
For `Clc1cccc(Cl)c1CO/N=C/c1cc[n+](CCC[n+]2ccc(/C=N/OCc3c(Cl)cccc3Cl)cc2)cc1`, in data set [1], the nH came out at 1.7. In data set [2], this molecule came in with an EC50 of 4.7 µM. In data set [3], this molecule returned a logP of 0.6.
On the same counts, the results for `Cc1cc[n+](CCC[n+]2ccc(/C=N/OCc3c(Cl)cccc3Cl)cc2)cc1` are 1.1, 12 µM and 1.3.
On the same counts, the results for `CC[N+](CC)(CC)CCC[n+]1ccc(/C=N/OCc2c(Cl)cccc2Cl)cc1` are 0.9, 23 µM and 1.4.
For `O/N=C/c1cc[n+](CCC[n+]2ccc(/C=N/OCc3c(Cl)cccc3Cl)cc2)cc1` the same measures were 1.3, 11 µM and 1.7.
As to `COc1ccc(CCC[n+]2ccc(/C=N/OCc3c(Cl)cccc3Cl)cc2)cc1`, the nH in data set [1] was 1.5. In data set [2], the EC50 came to 6 µM. The same molecule returned a logP in data set [3] of 0.3.
Molecule `N#Cc1cc[n+](CCC[n+]2ccc(/C=N/OCc3c(Cl)cccc3Cl)cc2)cc1` gave a nH in data set [1] of 1.1. Moreover, the EC50 in data set [2] worked out at 17 µM.
In turn, `CN(C)c1cc[n+](CCC[n+]2ccc(/C=N/OCc3c(Cl)cccc3Cl)cc2)cc1` showed a nH in data set [1] of 1.3. For the same molecule, in data set [2], the EC50 is 4.2 µM. The logP in data set [3] turned out to be 1.5.
For the molecule `C[N+](C)(C)CCC[n+]1ccc(/C=N/OCc2c(Cl)cccc2Cl)cc1`, the nH in data set [1] is 1.5 and 1.3. In addition, the EC50 in data set [2] stood at 25 µM. In data set [3], this molecule registered a logP of 1.7.
